Measurements as given in ChEMBL document CHEMBL6182837, “Discovery and biological evaluation of nitrofuranyl-pyrazolopyrimidine hybrid conjugates as potent antimicrobial agents targeting Staphylococcus aureus and methicillin-resistant S. aureus” (RSC Med Chem, 2025).
In brackets after ≈: the same amount, converted by molar mass. Activity calls are given as the source filed them. No cut-off for these calls is given here.

Tests used:
Staphylococcus aureus [1] = experiment: Antibacterial activity against methicillin-resistant Staphylococcus aureus ATCC 15187 infected in male Balb/c/c mouse assessed as reduction in bacterial load in lung at 50 to 100 mg/kg measured after 24 hrs by colony counting method; type: functional, organism-based; conditions: dose 50-100 mg/kg
Method in brief: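 Mouse peritonitis model: 0.1 ml MRSA suspension (10^8 CFU ml−1) given intraperitoneally; treatment intraperitoneal at 50 or 100 mg kg−1 at 2 and 5 h post-infection, with saline and vancomycin (50 mg kg−1) controls; killed at 24 h; kidney and lung homogenates plated on Mueller–Hinton agar with 20 μg ml−1 ciprofloxacin, 24 h; CFU ml−1; unpaired t-test.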

[2] = Cmax in male Balb/c mouse at 30 mg/kg, po by LC-MS/MS analysis; type: ADME, organism-based; conditions: in vivo
Method in brief: (§1)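 Balb/c mice dosed 1 mg kg−1 intravenously or 30 mg kg−1 orally (2.5 mg kg−1 oral also given); plasma PK parameters derived.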

Staphylococcus aureus [3] = experiment: Additive antibacterial activity against Staphylococcus aureus ATCC 29213 assessed as fractional inhibitory concentration index at 0.02 ug/ml incubated up to 24 hrs in presence of ciprofloxacin by checkerboard analysis; type: functional; conditions: dose 0.02 µg/ml
Method in brief: (§2)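 Checkerboard microdilution in cation-adjusted MHB, done per CLSI. The compound and partner antibiotic were dissolved in DMSO. The antibiotic was serially diluted across the plate and the compound was twofold serially diluted into the wells to make the combinations. Each well received 0.1 ml of inoculum, a 0.5 McFarland suspension (1.5 × 10^8 CFU ml−1) diluted 1:100 in MHB. Plates were incubated 24 h at 37 °C, then read with Alamar blue (0.04%). FIC index was calculated.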

[4] = Terminal half life in male Balb/c mouse at 1 mg/kg, iv by LC-MS/MS analysis; type: ADME, organism-based; conditions: in vivo, read-out: beta t1/2 (converted)
Method in brief: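 Balb/c mice dosed intravenously at 1 mg kg−1; plasma pharmacokinetic profile analysed for half-life, C0, AUC0−t and clearance.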

[5] = AUC (0 to t) in male Balb/c mouse at 30 mg/kg, po by LC-MS/MS analysis; type: ADME, organism-based; conditions: in vivo; method in brief: as §1
Staphylococcus aureus [6] = experiment: Induction of resistance development in Staphylococcus aureus ATCC 29213 at 0.5 MIC measured after […]; type: functional, organism-based; conditions: 0.5 M
Method in brief: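 Bacteria serially passaged under sublethal drug exposure over 20 days, with MIC redetermined at each passage; vancomycin and norfloxacin as controls.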

Staphylococcus aureus [7] = experiment: Antibacterial activity against methicillin-resistant Staphylococcus aureus ATCC 15187 incubated for 24 hrs by Alamar blue staining based microdilution method; type: functional
Staphylococcus aureus [8] = experiment: Induction of resistance development in methicillin-resistant Staphylococcus aureus ATCC 15187 assessed as fold increase in MIC at 0.5 MIC measured after 20 passages relative to control; type: functional
Method in brief: (§3)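 Bacteria were serially passaged for 20 days after exposure to a sublethal drug concentration. MIC was determined at each passage. Vancomycin and norfloxacin were run as control agents.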

[9] = Cytotoxicity against mouse RAW264.7 cells incubated for 48 to 72 hrs by absorbance based assay; type: toxicity, cell-based
Method in brief: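 MTT read-out: macrophage cells plated at 1 × 10^4 cells per well in DMEM with 10% FBS, 37 °C, 5% CO2; treatment 48 h and 72 h; 2.5 mg ml−1 MTT 3 h, formazan dissolved in DMSO, OD 570 nm; doxorubicin 10 μM control.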

Staphylococcus aureus [10] = experiment: Bactericidal activity against Staphylococcus aureus ATCC 29213 assessed as reduction in bacterial count at 2 to 4 times MIC incubated for 2 to 24 hrs by time-kill assay relative to control; type: functional; design: scale not given: the % may be the effect or the level left; conditions: time 2-24 hrs
Staphylococcus aureus [11] = experiment: Synergistic antibacterial activity against methicillin-resistant Staphylococcus aureus ATCC 15187 assessed as fractional inhibitory concentration index at 0.075 ug/ml incubated up to 24 hrs in presence of rifampicin by checkerboard analysis; type: functional; conditions: dose 0.075 µg/ml; method in brief: as §2
Staphylococcus aureus [12] = experiment: Inhibition of biofilm formation of methicillin-resistant Staphylococcus aureus ATCC 15187 incubated for 27 hrs by absorbance based method; type: functional, organism-based
Staphylococcus aureus [13] = experiment: Induction of morphological disruption in Staphylococcus aureus ATCC 29213 incubated for 2 to 6 hrs by SEM analysis; type: functional, organism-based; conditions: time 2-6 hrs
Method in brief: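 S. aureus incubated 2 h and 6 h with compound at 1×, 2×, 4× MIC, imaged by scanning electron microscopy; untreated, vancomycin and daptomycin (1×, 2× MIC) controls.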

Staphylococcus aureus [14] = experiment: Additive antibacterial activity against Staphylococcus aureus ATCC 29213 assessed as fractional inhibitory concentration index at 0.02 ug/ml incubated up to 24 hrs in presence of rifampicin by checkerboard analysis; type: functional; conditions: dose 0.02 µg/ml; method in brief: as §2
[15] = Lipophilicity, logP of compound; type: physicochemical; conditions: octanol/water
J774.A1 = experiment: Cytotoxicity against mouse J774.A1 cells up to 200 ug/ml incubated for 24 hrs by absorbance based assay
[16] = AUC (0 to infinity) in male Balb/c mouse at 1 mg/kg, iv by LC-MS/MS analysis; type: ADME, organism-based; conditions: in vivo; method in brief: as §1
Staphylococcus aureus [17] = experiment: Induction of membrane permeabilization in Staphylococcus aureus ATCC 29213 at 1 to 8 times MIC measured after 80 mins by PI staining based analysis relative to control; type: functional; conditions: 1.333 h
Method in brief: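 PI permeabilization of S. aureus at 1×, 2×, 4×, 8× MIC followed over time up to 80 min; vancomycin 4× and 8× MIC as drug control; untreated blank; percentage permeabilization.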

Staphylococcus aureus [18] = experiment: Synergistic bactericidal activity against Staphylococcus aureus ATCC 29213 assessed as reduction in bacterial count at 0.02 ug/ml measured after 24 hrs in presence of vancomycin by time-kill assay; type: functional, organism-based; conditions: dose 0.02 µg/ml
Method in brief: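 Time-kill with compound combined with vancomycin at synergistic concentrations (from checkerboard FIC) against S. aureus; CFU followed up to 8 h and at 24 h.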

Staphylococcus aureus [19] = experiment: Bactericidal activity against methicillin-resistant Staphylococcus aureus ATCC 15187 assessed as reduction in bacterial count incubated for 2 to 24 hrs by time-kill assay; type: functional, organism-based; conditions: time 2-24 hrs
[20] = Lipophilicity, logD of compound; type: physicochemical; conditions: octanol/water
Staphylococcus aureus [21] = experiment: Bactericidal activity against methicillin-resistant Staphylococcus aureus ATCC 15187 assessed as reduction in bacterial count at 4 times MIC measured for 2 hrs by time-kill assay; type: functional, organism-based
[22] = Efflux ratio of permeability across basal to apical side over apical to basal side in human Caco-2 cells; type: ADME, cell-based
Staphylococcus aureus [23] = experiment: Induction of resistance development in Staphylococcus aureus ATCC 29213 assessed as fold increase in MIC at 0.5 MIC measured after 20 passages relative to control; type: functional; method in brief: as §3
[24] = C0 in male Balb/c mouse at 1 mg/kg, iv by LC-MS/MS analysis; type: ADME, organism-based; conditions: in vivo; method in brief: as §1
Staphylococcus aureus [25] = experiment: Antibacterial activity against methicillin-resistant Staphylococcus aureus ATCC 15187 infected in mouse RAW264.7 cells assessed as bacterial eradication by colony counting method based microdilution method; type: functional, organism-based
Method in brief: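 RAW 264.7 macrophages infected with MRSA, then treated at multiples of MIC non-toxic to the cells, with vancomycin control; intracellular bacterial load counted as CFU ml−1; compared with infection control by one-way ANOVA.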

With `CCCc1nn(C)c2c(Nc3ccc(O)cc3)nc(-c3ccc([N+](=O)[O-])o3)nc12` the Activity (Staphylococcus aureus [1]) was “Active; Significantly Lesser Effect Was Observed At 50 To 100 Mg/Kg Compared To Vancomycin”, the Cmax [2] was 2010 ng/mL and the “fractional inhibitory concentration index (FICI)” value (Staphylococcus aureus [3]) was 1. For the same compound, the half-life [4] was 30 min, the AUC(0-t) [5] was 3150 ng·h/mL and the Activity (Staphylococcus aureus [6]) was “inactive”. For the same compound, the MIC (Staphylococcus aureus [7]) was 0.15 µg/mL (≈ 0.38 µM), the “fold change (FC)” value (Staphylococcus aureus [8]) was 3200 and the IC50 [9] was over 100 µg/mL. For the same compound, the Activity (Staphylococcus aureus [10]) was 99.9%, the “fractional inhibitory concentration index (FICI)” value (Staphylococcus aureus [11]) was 0.5 and the inhibition (Staphylococcus aureus [12]) was “Dose-dependent-effect”. For the same compound, the Activity (Staphylococcus aureus [13]) was “Active”, the “fractional inhibitory concentration index (FICI)” value (Staphylococcus aureus [14]) was 0.7 and the logP [15] was 2.92. The Activity (J774.A1) was “Non-toxic”, the AUC(0-inf) [16] was 94.8 ng·h/mL and the Activity (Staphylococcus aureus [17]) was 60%. For the same compound, the Activity (Staphylococcus aureus [18]) was “inactive”, the Activity (Staphylococcus aureus [19]) was “Dose-dependent-effect” and the logD [20] was 2.92. The Activity (Staphylococcus aureus [21]) was “Active”, the efflux ratio [22] was 1.3 and the “fold change (FC)” value (Staphylococcus aureus [23]) was 200. The C0 [24] was 552 ng/mL and the Activity (Staphylococcus aureus [25]) was “Dose-dependent-effect”.
